From ChEMBL document CHEMBL1140168, “Phthalides from Pittosporum illicioides var. illicioides with inhibitory activity on superoxide generation and elastase release by neutrophils” (J Nat Prod, 2008)

How the values were obtained:
[1] = Antiinflammatory activity in human neutrophils assessed as inhibition of fMLP/cytochalasin B-induced superoxide radical anion generation; format: functional, cell-based; conditions: Neutrophil
Summary of the method: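 Neutrophils from healthy adult donors were isolated by dextran sedimentation, Ficoll Hypaque centrifugation and hypotonic RBC lysis, then kept in Ca2+-free HBSS pH 7.4 at 4 °C. Cells with 0.5 mg/mL ferricytochrome c and 1 mM Ca2+ were equilibrated 2 min at 37 °C and given compound for 5 min. CB 1 µg/mL was added 3 min before 100 nM fMLP (10 min). SOD-inhibitable A550 was read continuously.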

[2] = Antiinflammatory activity in human neutrophils assessed as inhibition of fMLP/Cytochalasin B-induced elastase release; format: functional, cell-based; conditions: Neutrophil
Summary of the method: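 Elastase release (azurophilic degranulation) was measured in donor neutrophils (6 × 10^5/mL) with MeO-Suc-Ala-Ala-Pro-Val-p-nitroanilide substrate at 100 µM. Cells were equilibrated 2 min at 37 °C, then pretreated with compound for 5 min. Stimulation was with fMLP 100 nM plus cytochalasin B 0.5 µg/mL, and A405 was monitored continuously. IC50 came from concentration-dependent inhibition.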

| IC50 [1] [µM] | IC50 [2] [µM] | Structure (SMILES) |
| --- | --- | --- |
| 48.6 | > 50 | COc1cc2ccc(=O)oc2c(OC)c1OC [FRAXIDIN METHYL ETHER] |
| 40.2 | > 50 | COc1cc([C@@H]2OC[C@@H]3[C@H]2CO[C@H]3c2cc(OC)c(O)c(OC)c2)cc(OC)c1O |
| 41.4 | > 50 | COc1cc2ccc(=O)oc2cc1OC [SCOPARONE] |
| 13.7 | > 50 | CC[C@@H]1OC(=O)c2c1cc(OC)c(OC)c2O |
| > 50 | 33.9 | C/C=C1\OC(=O)c2c1ccc(OC)c2OC |
| 17.6 | > 50 | CC[C@@H]1OC(=O)c2c1cc(OC)c(OC)c2OC |

More lines, now with the values behind:

| Structure (SMILES) | IC50 [1] [µM] | IC50 [2] [µM] |
| --- | --- | --- |
| C/C=C1\OC(=O)c2c1ccc(OC)c2O | 45.3 | 38.6 |
| CC[C@@H]1OC(=O)c2c1ccc(OC)c2O | 29.8 | > 50 |
| CC[C@H]1OC(=O)c2c1ccc(OC)c2O | 21.2 | > 50 |
| O=S(=O)(F)Cc1ccccc1 [PHENYLMETHYLSULFONYLFLUORIDE] | – | 202 |
| c1ccc2c(c1)[I+]c1ccccc1-2 [DIPHENYLENEIODONIUM] | 1.7 | – |
